# Screening data from PubChem BioAssay.
# Yeast superoxide = yeast age-related superoxide inhibition as caloric restriction mimetic; 0.18% of 330,000 active; S. cerevisiae aged cells, superoxide DHE fluorescence; hits give low values; AID 2690; superoxide response (% of plate mean), % at 10 µM;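 active means superoxide response under a set limit, about three screen SD below normal, cut at about 65% in these data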;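 further: yeast aged for seven days with compound at 30 °C before DHE staining; 100% = average MFI of all compound-treated wells on the plate with controls excluded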
# Ecoli rRNA inh = inhibitors of bacterial rRNA selective over humanized ribosomes; 1.6% of 350,000 active; AID 720706; E. coli WT GFP vs humanized-ribosome RFP mutants, fluorescence, 24 h; hits give low values; DMSO median 0, no signal -100; GFP signal change (wild-type ribosome), % (test concentration not listed);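 active means significant combined selectivity score with lowered wild-type GFP, culture density cut under 30%, mutant RFP and density less affected; inactive means any of these conditions unmet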
# PglD inh = inhibitors of Campylobacter jejuni PglD acetyltransferase; purified PglD enzyme, DTNB colorimetric CoA detection; 0.098% of 360,000 active; inhibition, % at 12.5 µM; in the data active means inhibition above about 16%, passing the limit was not always enough
# Cneo AK release = Cryptococcus neoformans lysis via adenylate kinase release. C. neoformans lysis, adenylate kinase release luminescence, 4 h; normalised: neutral wells 0, clomiphene wells 100. lysis activity, % at 15 µM. 0.2% of 360,000 active;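 active means mean lysis activity across replicates of at least 80%, whatever share of replicates individually reach that level; inactive means mean lysis activity below 80%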
#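 Assay system: log-phase C. neoformans yeast / Quantity: yeast cell density of 5 × 10^6 cells/mL / Medium: fresh YPD growth medium / Compound: single dose / Timing: static 4 h at 37 °C with compound, 1 h detection / Measured by: adenylate kinase release luminescence / Read-out: lysis from increased AK signal / Benchmarks: Clomiphene as positive lysis control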
# SUMO Mot1 rescue = blocks SUMOylation pathway, rescuing yeast Mot1-301 growth; AID 2716; S. cerevisiae Mot1-301 growth rescue, ATP luminescence, 38.5C; percent above DMSO median, 100 means doubled; 1% of 320,000 active; growth rescue, % at 18.8 µM;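 active means every valid replicate shows activation above 250% relative to neutral control wells; inactive means the rest, any valid replicate at or below 250%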;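 further: OY570 slx delta 5 strain wells were the positive control but not used for scaling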
# Numbers without * were called inactive; . = no result given; ! = not active in a repeat. Hits are enriched below; roughly 2.2% of the tested compounds scored in any of these assays.
SMILES,Yeast superoxide,Ecoli rRNA inh,PglD inh,Cneo AK release,SUMO Mot1 rescue
Cc1cccc(-n2cc(CNCCN3CCOC3=O)c(-c3cccc(F)c3)n2)c1,94.1,-6.5,1.3,3.0,217.2
Cc1cc(CNC(=O)C2CCC(=O)N(Cc3cccc(C(F)(F)F)c3)C2)no1 (stereo not given),90.1,7.8,2.9,0.6,-18.8
COc1ccc(OC2C(=O)N(Cc3ccc(F)cc3)C2c2ccc(OC)c(OC)c2)cc1 (stereo not given),88.9,-8.8,-0.8,0.3,-1.9
CC(=O)Nc1ccc2c(c1)C(=O)N(C)[C@H]1CC[C@H](CC(=O)Nc3cccc(Cl)c3)O[C@@H]1CO2,.,-1.6,-3.4,0.2,.
Cc1cc(Nc2ccc(Cl)cc2)nc(N)n1,86.5,.,-3.2,-1.5,-6.5
COc1ccc(-c2cc(C(=O)N3CC4(C)CC3CC(C)(C)C4)no2)cc1OC (stereo not given),102.0,10.6,-1.8,5.1,878.7*
CCSC1=NCCN1S(=O)(=O)c1ccc2ccccc2c1,85.6,-30.4*,.,.,3.1
CC(=O)Nc1ccccc1C(=O)C(=O)Nc1cccc(C(=O)NCC2CCCO2)c1 (stereo not given),113.0,0.8,.,.,-0.6
C[C@H]1CCCCO[C@H](CN(C)C(=O)Nc2ccc(F)cc2)[C@@H](C)CN([C@@H](C)CO)C(=O)c2cc(NC(=O)C3CCCCC3)ccc2O1,.,-0.9,2.4,2.7,.
C[C@H]1CCCCO[C@H](CN(C)C(=O)C2CCCCC2)[C@@H](C)CN([C@@H](C)CO)C(=O)c2cc(N(C)C)ccc2O1,.,-6.8,.,.,.
COC(CNC(=O)C(=O)NCC1OCCN1C(=O)c1ccc(Cl)cc1)OC (stereo not given),92.7,5.5,3.4,2.8,7.4
C[C@@H]1CN([C@H](C)CO)C(=O)CCCn2cc(nn2)CO[C@@H]1CN(C)C(=O)CCCN(C)C,.,.,-3.0,105.1*,.
O=C(O)c1cc(S(=O)(=O)Nc2ccccc2Cc2ccccc2)ccc1Cl,91.1,-6.0,-4.1,-3.2,2.9
O=C(CN1C(=O)NC2(CCc3ccccc32)C1=O)c1ccc(Br)s1 (stereo not given),101.5,-30.5*,2.2,1.0,63.4
COc1ccccc1CNC(=O)C[C@@H]1CC[C@@H]2[C@H](COc3ccc(NC(C)=O)cc3C(=O)N2C)O1,.,3.9,1.4,101.0*,.
COc1ccccc1-c1ccc([C@H]2[C@@H](C#N)N(C(=O)C3CC3)[C@@H]2CO)cc1,.,1.5,2.2,87.2*,.
COc1cccc2cc(-c3ccnc(N)n3)oc12,87.6,-32.3*,-4.1,6.7,-35.1
Cc1noc(C)c1NC(=O)N(C)C[C@H]1Oc2c(cccc2N(C)C)C(=O)N([C@@H](C)CO)C[C@@H]1C,.,2.7,1.5,-4.1,.
C[C@H](O)C#Cc1cnc2c(c1)C(=O)N([C@H](C)CO)C[C@@H](C)[C@H](CN(C)C(=O)Cc1ccncc1)O2,.,2.9,-4.6,6.2,.
C[C@H](CO)N1C[C@H](C)[C@H](CN(C)Cc2cccnc2)Oc2ncc(C#CC3(O)CCCC3)cc2C1=O,.,1.8,-9.8,97.9*,.
CC(Nc1cc(N2CCCC2)ccc1[N+](=O)[O-])c1ccccc1 (stereo not given),87.6,.,3.4,-0.4,-2.2
O=C(O)c1ccc(N/N=C/c2cn(Cc3ccccc3F)c3ccccc23)cc1,93.9,-34.8*,2.9,0.6,2.8
CCCNC(=O)Nc1ccc2c(c1)C(=O)N(C)C[C@@H](OC)[C@@H](C)CN(Cc1cncnc1)[C@H](C)CO2,.,0.1,-0.1,1.2,.
Cc1ccc2nc(NC(=S)NC(=O)c3ccco3)sc2c1,102.3,-15.4*,.,.,2.9
O=C1Nc2ccc(Br)cc2C12NNc1ccccc1O2 (stereo not given),119.0,-57.6,-2.9,-2.7,308.7*
SMILES,Yeast superoxide,Ecoli rRNA inh,PglD inh,Cneo AK release,SUMO Mot1 rescue
C[C@@H]1CN([C@@H](C)CO)C(=O)CCCn2cc(nn2)CO[C@@H]1CN(C)C(=O)Nc1cccc(F)c1,.,0.7,.,.,.
Cc1cc(-c2nnc(SCC(=O)Nc3ccc(C(F)(F)F)cc3)n2C)no1,113.4,-5.8,0.7,2.4,-13.9
COC(=O)/C(C#N)=C/c1c[nH]c2ccccc12,91.8,-22.1*,.,.,72.3
Cc1nc(NCC2CCCO2)c2nnn(Cc3ccccc3Cl)c2n1 (stereo not given),105.5,13.1,2.7,-2.4,24.0
COc1ccccc1OCCn1cc(/C=N/NC(=O)c2ccncc2)c2ccccc21,86.6,-27.9*,1.8,4.6,12.9
O=C1Oc2ccccc2C(=O)/C1=C\N1CCN(c2ccccc2)CC1,116.5,-33.1*,.,.,22.0
O=C(O)c1ccc(NS(=O)(=O)c2cccc(C(=O)Nc3ccc(Br)cc3)c2)cc1,115.4,-27.2*,6.0,-0.8,10.0
